The test system of experiment [1] is MDA-MB-231. Description: Antiproliferative activity against human MDA-MB-231 cells after 4 days by microplate assay. It counts as functional, cell-based. The note with it: MDA-MB-231, 96 h. Put shortly:
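Cells grown 2–3 days in 96-well plates (37 °C, 5% CO2), medium then replaced with compound-containing medium (controls 0.1% DMF), about 4 days' exposure. Fixed with 1% glutaric dialdehyde, stained with 0.02% crystal violet for 25 min, dye extracted with 70% EtOH, OD read at 578 nm; initial density from fixed wells. IC50 from 16–24 replicates per experiment.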

Another experiment relates to MCF7. Description: Antiproliferative activity against human MCF7 cells after 5 days by microplate assay. To be noted: MCF7, 120 h. Type of experiment: functional, cell-based. Put shortly:
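MCF-7 cells in EMEM with sodium pyruvate, gentamycin, NaHCO3, phenol red, 10% FCS; grown 2–3 days in 96-well plates, then medium with compound (0.1% DMF in controls) for 5 days. Glutaric dialdehyde fixation, 0.02% crystal violet staining, 70% EtOH extraction, OD 578 nm. Initial density from fixed wells. IC50; mean of two independent experiments, 16–24 replicates.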

Experiment [2] deals with HL-60 (Homo sapiens). The experiment in a line: Inhibition of cell growth in human HL-60 cells after 48 hrs by MTT assay. The note with it: HL-60, 48 h.
The test system of a further experiment is A-431. Description: Inhibition of cell growth in human A431 cells after 3 days by microplate assay. It counts as functional, cell-based. To be noted: A-431, 72 h. The method, boiled down: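 A-431 vulva carcinoma cells, crystal violet microplate protocol as for MDA-MB 231 but with 5% FCS; 3 days' exposure, 0.1% DMF controls. Fixation with glutaric dialdehyde, 0.02% crystal violet, 70% EtOH extraction, OD 578 nm. IC50, mean of four independent experiments with 16–24 replicates ± SD.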

For the next experiment, the species on record is Bos taurus. The experiment in a line: Inhibition of temperature-induced tubulin polymerization of calf brain at 40 uM. Also noted: scale not given: the % may be the effect or the level left. Put shortly:
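Calf brain tubulin purified by temperature-dependent polymerization cycles, then depolymerized at 0 °C in PEMG buffer. Supernatant preincubated 15 min at 37 °C with compound (40 µM, DMSO), chilled, and GTP added. Polymerization started by shifting from 2 °C to 37 °C, followed by absorbance at 350 nm over 20 min. Reported relative to inhibitor-free controls (100%).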

The nature of experiment [3]: Antitumor activity against MXT cells xenografted B2D2F1 mouse at 10 mg/kg, sc relative to control. It counts as functional. To be noted: route subcutaneous. Put shortly: (§1)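 Hormone-resistant MXT tumor pieces (1 mm³) transplanted into 8- to 9-week-old female B2D2F1 mice, groups of 6–8, randomly assigned. Compound given subcutaneously three times per week for two weeks. Tumor area compared with untreated controls (T/C × 100). Body weight change taken between first and last treatment day.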

Experiment [4] is described as follows: Antitumor activity against MXT cells xenografted B2D2F1 mouse at 30 mg/kg, sc relative to control. Type of experiment: functional. The note with it: route subcutaneous. Put shortly: as §1
Experiment [5] concerns Mus musculus. Description: Effect on body weight in MXT cells xenografted B2D2F1 mouse at 10 mg/kg, sc. To be noted: route subcutaneous. It counts as functional. The method, boiled down: as §1
The subject of experiment [6] is Mus musculus. The experiment in a line: Effect on body weight in MXT cells xenografted B2D2F1 mouse at 30 mg/kg, sc. Type of experiment: functional. To be noted: route subcutaneous. Put shortly: as §1
In experiment [7] the test system is MDA-MB-231. The experiment in a line: Cell cycle arrest in MDA-MB-231 cells by accumulation at G2/M phase at 0.1 uM after 24 hrs by flow cytometry. Type of experiment: functional, cell-based. To be noted: Homo sapiens. Put shortly:
(§2)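 Cells grown to 70–80% confluence in flasks and exposed 24 h to compound in DMF (0.1% final), one flask per concentration. Trypsinized, fixed in ice-cold 70% EtOH, DNA extraction buffer 5 min, propidium iodide staining ≥30 min at room temperature. Flow cytometry of 8,000–15,000 events; percentages of sub-G1, G1/G0, S, G2/M cells; representative of two experiments.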
A general note: In flow cytometry, cells or beads pass a laser one at a time.

The subject of experiment [8] is MDA-MB-231. The experiment in a line: Cell cycle arrest in MDA-MB-231 cells by accumulation at G2/M phase at 0.5 uM after 24 hrs by flow cytometry. It counts as functional, cell-based. To be noted: Homo sapiens. The method, boiled down:
as §2

Experiment [9] deals with MDA-MB-231. Description: Cell cycle arrest in MDA-MB-231 cells by accumulation at G2/M phase at 1.0 uM after 24 hrs by flow cytometry. To be noted: Homo sapiens. Type of experiment: functional, cell-based. The method, boiled down:
as §2

Experiment [10] relates to HL-60 (Homo sapiens). Description: Induction of apoptosis in human HL-60 cells assessed as increase in caspase 3 activation at 1 uM after 24 hrs.
In experiment [11] the test system is HL-60 (Homo sapiens). Description: Induction of apoptosis in human HL-60 cells assessed as increase in caspase 9 activation at 1 uM after 24 hrs.
In experiment [12] the test system is MDA-MB-231. The experiment in a line: Cell cycle arrest in MDA-MB-231 cells by accumulation at G2/M phase at 0.01 uM after 24 hrs by flow cytometry. Type of experiment: functional, cell-based. The note with it: Homo sapiens. The method, boiled down:
as §2

These results are taken from ChEMBL document CHEMBL1137541, “[(2-Phenylindol-3-yl)methylene]propanedinitriles inhibit the growth of breast cancer cells by cell cycle arrest in G(2)/M phase and apoptosis” (Bioorg Med Chem, 2007).

Calls of active or inactive are those of the source. The rule behind the calls is not given here.

Turning to `COc1ccc(-c2[nH]c3ccc(C(C)C)cc3c2C=C(C#N)C#N)cc1`, the figures for the IC50 with MDA-MB-231 [1] and in the experiment on MCF7 were 210 nM and 310 nM, respectively.

For `CCCCc1ccc2[nH]c(-c3ccc(CC)cc3)c(C=C(C#N)C#N)c2c1`, the IC50 with MDA-MB-231 [1] amounted to 76 nM; in the experiment with MCF7, 200 nM.

Take `N#CC(C#N)=Cc1c(-c2ccccc2)[nH]c2ccccc12`: the IC50 in the experiment with MDA-MB-231 [1] was found to be 430 nM; with MCF7, 190 nM.

For `COc1cc([C@@H]2c3cc4c(cc3[C@@H](O[C@@H]3O[C@@H]5CO[C@@H](C)O[C@H]5[C@H](O)[C@H]3O)[C@H]3COC(=O)[C@H]23)OCO4)cc(OC)c1O` [ETOPOSIDE], the IC50 in the experiment on HL-60 (Homo sapiens) [2] was found to be 315 nM.

As to `CCCc1ccc2[nH]c(-c3ccc(OC)cc3)c(C=C(C#N)C#N)c2c1`, the IC50 in the experiment on MDA-MB-231 [1] was 83 nM; in the experiment with MCF7, 190 nM.

As to `COc1ccc2c(C=C(C#N)C#N)c(-c3ccc(C)cc3)[nH]c2c1`, the IC50 is 180 nM in the experiment on MDA-MB-231 [1] and 250 nM in the experiment with MCF7.

With `O=Cc1c(-c2ccccc2)[nH]c2ccccc12` [2-PHENYL-1H-INDOLE-3-CARBALDEHYDE], the 50% inhibitory concentration (IC50) with MDA-MB-231 [1] was found to be 420 nM; in the experiment with MCF7 it was 650 nM; in the experiment on A-431 it was 760 nM. Moreover, in the experiment listed under Bos taurus, the Activity worked out at 98%.

For `CCCCCCc1ccc2[nH]c(-c3ccc(C(F)(F)F)cc3)c(C=C(C#N)C#N)c2c1`, the figures for the IC50 in the experiment on MDA-MB-231 [1] and with MCF7 were 150 nM and 68 nM, respectively.

With `COc1ccc(-c2[nH]c3ccc(OC)cc3c2C=C(C#N)C#N)cc1`, the results for the IC50 in the experiment with MDA-MB-231 [1] and in the experiment with MCF7 were 590 nM and 340 nM, respectively.

Turning to `COc1ccc(-c2[nH]c3ccccc3c2C=C(C#N)C#N)cc1`, the IC50 in the experiment with MDA-MB-231 [1] was found to be 720 nM; with MCF7 it was 770 nM.

For `COc1ccc(-c2[nH]c3cc(OC)ccc3c2C=C(C#N)C#N)cc1`, the results for the IC50 with MDA-MB-231 [1] and in the experiment with MCF7 were 260 nM and 300 nM, respectively.

For the molecule `COc1ccc(-c2[nH]c3cc(F)ccc3c2C=C(C#N)C#N)cc1`, the results for the IC50 in the experiment with MDA-MB-231 [1] and in the experiment with MCF7 were 280 nM and 220 nM, respectively. Further, the Activity in experiment [3] came to 74%; in experiment [4], 56%; in the experiment on Mus musculus [5], 3.6%; in the experiment with Mus musculus [6], 2.3%.

`COc1ccc(-c2[nH]c3ccccc3c2C=O)cc1`: the IC50 came out at 470 nM in the experiment on MDA-MB-231 [1], 180 nM in the experiment with MCF7 and 210 nM in the experiment with A-431. In the experiment filed under Bos taurus, this molecule returned an Activity of 3%.

On to `CCCCCc1ccc2[nH]c(-c3ccc(C(F)(F)F)cc3)c(C=C(C#N)C#N)c2c1`, for which the results for the IC50 in the experiment on MDA-MB-231 [1] and in the experiment on MCF7 were 78 nM and 100 nM, respectively.

For the molecule `CCCCc1ccc2[nH]c(-c3ccc(OC)cc3)c(C=C(C#N)C#N)c2c1`, the IC50 came out at 26 nM in the experiment on MDA-MB-231 [1] and 13 nM in the experiment with MCF7.

For the molecule `CCCCc1ccc2[nH]c(-c3ccc(C)cc3)c(C=C(C#N)C#N)c2c1`, the IC50 in the experiment on MDA-MB-231 [1] was found to be 65 nM; in the experiment on MCF7, 100 nM.

Take `CCCCCCc1ccc2[nH]c(-c3ccc(OC)cc3)c(C=C(C#N)C#N)c2c1`: the IC50 was 46 nM in the experiment with MDA-MB-231 [1] and 25 nM in the experiment with MCF7. In addition, the result in the experiment on MDA-MB-231 [7], in the experiment with MDA-MB-231 [8] and in the experiment with MDA-MB-231 [9] was Active.

On to `COc1ccc(-c2[nH]c3ccc(C)cc3c2C=C(C#N)C#N)cc1`, for which the IC50 was found to be 280 nM with MDA-MB-231 [1] and 200 nM in the experiment with MCF7.

As to `COc1ccc(-c2[nH]c3cc(F)ccc3c2C=O)cc1`, the values for the IC50 in the experiment with MDA-MB-231 [1], with MCF7 and in the experiment with A-431 were 47 nM, 43 nM and 180 nM, respectively. Besides, in the experiment filed under Bos taurus, the Activity worked out at 8%.

For the molecule `CCCCc1ccc2[nH]c(-c3ccc(C(F)(F)F)cc3)c(C=C(C#N)C#N)c2c1`, the results for the IC50 with MDA-MB-231 [1], in the experiment on MCF7 and in the experiment with HL-60 (Homo sapiens) [2] were 56 nM, 150 nM and 70 nM, respectively. The outcome in the experiment on HL-60 (Homo sapiens) [10] and with HL-60 (Homo sapiens) [11] was Active.

`CCCCCc1ccc2[nH]c(-c3ccc(OC)cc3)c(C=C(C#N)C#N)c2c1`: the IC50 in the experiment on MDA-MB-231 [1] is 42 nM; in the experiment with MCF7, 76 nM; in the experiment on HL-60 (Homo sapiens) [2] it was 41 nM. Besides, the outcome with HL-60 (Homo sapiens) [10] and in the experiment with HL-60 (Homo sapiens) [11] was Active.

Regarding `COc1ccc(-c2[nH]c3cc(Cl)c(C)cc3c2C=C(C#N)C#N)cc1`, the IC50 amounted to 75 nM in the experiment on MDA-MB-231 [1] and 200 nM in the experiment on MCF7.

For the molecule `COc1ccc(-c2[nH]c3ccc(OC)cc3c2C=O)cc1`, the IC50 in the experiment on MDA-MB-231 [1] was 260 nM; in the experiment with MCF7 it was 180 nM; with A-431 it was 200 nM. The molecule further came in with an Activity in the experiment listed under Bos taurus of 7%.

The molecule `CC[C@]1(O)C[C@H]2CN(CCc3c([nH]c4ccccc34)[C@@](C(=O)OC)(c3cc4c(cc3OC)N(C=O)[C@H]3[C@@](O)(C(=O)OC)[C@H](OC(C)=O)[C@]5(CC)C=CCN6CC[C@]43[C@@H]65)C2)C1` [VINCRISTINE] had an IC50 in the experiment with MDA-MB-231 [1] of 4.5 nM. The result in the experiment with MDA-MB-231 [12] and in the experiment with MDA-MB-231 [7] was Active.

Take `COc1ccc(-c2[nH]c3ccc(F)cc3c2C=C(C#N)C#N)cc1`: the IC50 in the experiment on MDA-MB-231 [1] amounted to 400 nM; in the experiment with MCF7 it was 310 nM.

For orientation: IC50 means the concentration that inhibits the measured activity by half.
